9 compounds from ChEMBL document CHEMBL1124872, “Guanosine analogues. Synthesis of nucleosides of certain 3-substituted 6-aminopyrazolo[3,4-d]pyrimidin-4(5H)-ones as potential immunotherapeutic agents” (1990) can be followed below.

Type in all cases: functional
Assay [1] concerns Semliki Forest virus. The assay is described as follows: Effect of compound on forest virus infection in mice at the dose of 200 mg/kg; tested over 12 mice. The method, boiled down: (§1)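 Female Swiss Webster mice, about 20 g, received test compound intraperitoneally in aqueous 2% sodium bicarbonate. The daily dose was split into two halves given 24 h and 18 h before lethal Semliki Forest virus inoculation. Placebo mice got 2% sodium bicarbonate alone (0.1 mL/injection). The read-outs were survivors per group and mean survival time with standard deviation.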

Assay [2] deals with Semliki Forest virus. The assay is described as follows: Effect of compound on forest virus infection in mice, Mean survival time through 21 days at 200 mg/kg dose. In short, it runs like this:
as §1

Assay [3] deals with Semliki Forest virus. The assay is described as follows: Effect of compound on forest virus infection in mice, Mean survival time through 21 days at 100 mg/kg dose. The method, boiled down: as §1
In assay [4] the test system is Semliki Forest virus. The assay is described as follows: Effect of compound on forest virus infection in mice at the dose of 100 mg/kg; tested over 12 mice. In short, it runs like this:
as §1

Assay [5] has as its system Semliki Forest virus. Put plainly: Effect of compound on forest virus infection in mice at the dose of 100 mg/kg; Tested over 12 mice. The method, boiled down: as §1
Assay [6] relates to Mus musculus. The assay is described as follows: In vivo effect of Guanosines on murine NK cell activity at E:T ratio of 100:1. In short, it runs like this: (§2)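 Mice dosed ip with 150 mg/kg in 2% aqueous sodium bicarbonate, split as 75 mg/kg b.i.d. for 1 day; controls got 2% sodium bicarbonate alone; groups of two. Spleens taken after 24 h; splenocytes tested ex vivo against 51Cr-labelled YAC-1 T-cell lymphoma targets in a 4 h 51Cr release assay, in triplicate, at two effector:target ratios.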

Assay [7] deals with Mus musculus. The assay is described as follows: In vivo effect of Guanosines on murine NK cell activity at E:T ratio of 50:1. The method, boiled down:
as §2

Assay [8] relates to Semliki Forest virus. The assay is described as follows: Effect of compound on forest virus infection in mice at the dose of 200 mg/kg; Tested over 12 mice. In short, it runs like this: as §1
Assay [9] relates to Mus musculus. The assay is described as follows: In vivo effect of Guanosines on murin NK cell activity at E:T ratio of 100:1. In short, it runs like this: as §2
Assay [10] relates to Semliki Forest virus. Put plainly: Effect of compound on forest virus infection in mice at the dose of 200 mg/kg; tested over 11 mice. In short, it runs like this: as §1

Bounds are passed on as bounds.

Consider `Nc1nc2c(c(C(=O)O)nn2C2O[C@H](CO)[C@@H](O)[C@H]2O)c(=O)[nH]1` (stereo partly drawn), for which the Survivors / total in the assay with Semliki Forest virus [1] is on record as 3; with Semliki Forest virus [4] it was 1. Besides, the results for the Mean survival time with Semliki Forest virus [2] and with Semliki Forest virus [3] were 6.3 days and 6 days, respectively.
In the case of `Nc1nc2c(cnn2C2O[C@H](CO)[C@@H](O)[C@H]2O)c(=O)[nH]1` (stereo partly drawn), the Survivors / total with Semliki Forest virus [5] was 9; in the assay with Semliki Forest virus [8], 12. For the same compound, the Mean survival time with Semliki Forest virus [2] is greater than 21 days; in the assay on Semliki Forest virus [3] it was 9 days. Further, the Cytotoxicity in the assay on Mus musculus [6] is reported as 41.1%; in the assay on Mus musculus [7], 26.9%.
Regarding `Nc1nc2c(c(Br)nn2C2O[C@H](CO)[C@@H](O)[C@H]2O)c(=O)[nH]1` (stereo partly drawn), the Survivors / total with Semliki Forest virus [5] and with Semliki Forest virus [8] was 11 each time. Moreover, the Mean survival time in the assay on Semliki Forest virus [2] and with Semliki Forest virus [3] was 9 days throughout. For the same compound, the values for the Cytotoxicity with Mus musculus [7] and with Mus musculus [9] were 24.4% and 33.2%, respectively.
Regarding `Cc1nn(C2O[C@H](CO)[C@@H](O)[C@H]2O)c2nc(N)[nH]c(=O)c12` (stereo partly drawn), the Mean survival time in the assay with Semliki Forest virus [2] is 6.4 days; with Semliki Forest virus [3], 8 days. Besides, the values for the Survivors / total with Semliki Forest virus [10] and in the assay on Semliki Forest virus [4] were 6 and 8, respectively. The Cytotoxicity turned out to be 29.7% in the assay with Mus musculus [6] and 17% in the assay with Mus musculus [7].
For the compound `Nc1nc2c(c(N)nn2C2O[C@H](CO)[C@@H](O)[C@H]2O)c(=O)[nH]1` (stereo partly drawn), the results for the Survivors / total with Semliki Forest virus [5] and with Semliki Forest virus [8] were 1 and 3, respectively. Moreover, the Mean survival time in the assay with Semliki Forest virus [2] came out at 6.8 days; in the assay with Semliki Forest virus [3] it was 6.2 days. Further, the Cytotoxicity worked out at 25% in the assay on Mus musculus [6] and 16.8% in the assay on Mus musculus [7].
With `COc1nn(C2O[C@H](CO)[C@@H](O)[C@H]2O)c2nc(N)[nH]c(=O)c12` (stereo partly drawn), the Survivors / total in the assay on Semliki Forest virus [5] and with Semliki Forest virus [1] was 2 each time. For the same compound, the figures for the Mean survival time in the assay with Semliki Forest virus [2] and with Semliki Forest virus [3] were 8.6 days and 7.8 days, respectively.
In the assay with Semliki Forest virus [1], `Nc1nc2c(c(=O)[nH]1)c(=O)[nH]n2C1O[C@H](CO)[C@@H](O)[C@H]1O` (stereo partly drawn) displayed a Survivors / total of 0%. The Mean survival time in the assay with Semliki Forest virus [2] is 6.9 days; in the assay with Semliki Forest virus [3], 7 days.
As for `N=c1[nH]c(=O)c2c(-c3ccccc3)nn(C3O[C@H](CO)[C@@H](O)[C@H]3O)c2[nH]1` (stereo partly drawn), the Survivors / total was 0 in the assay on Semliki Forest virus [1] and 1 with Semliki Forest virus [4]. Besides, the Mean survival time with Semliki Forest virus [2] was 7.2 days; in the assay with Semliki Forest virus [3] it was 6 days.
For the compound `Nc1nc(=O)c2sc(=O)n([C@@H]3O[C@H](CO)[C@@H](O)[C@H]3O)c2[nH]1` [ISATORIBINE], the figures for the Survivors / total in the assay with Semliki Forest virus [5] and in the assay with Semliki Forest virus [8] were 10 and 12, respectively. In addition, the Mean survival time with Semliki Forest virus [2] was greater than 21 days; in the assay with Semliki Forest virus [3], 11.5 days.
